Source: ChEMBL document CHEMBL4325909, “Synthesis and evaluation of chalcone analogues containing a 4-oxoquinazolin-2-yl group as potential anti-tumor agents” (Eur J Med Chem, 2019)

Key:
MCF7 [1] = assay: Cytotoxicity against human MCF7 cells assessed as reduction in cell viability after 72 hrs by MTS assay; format: functional, cell-based; details: MCF7, 72 h
In short: (§1)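 Cells kept in DMEM with 10% FBS at 37 °C, 5% CO2. Proliferation read by MTS (CellTiter 96 AQueous One) 72 h after exposure across a concentration range. IC50 is the concentration giving 50% proliferation inhibition. Triplicate wells, three independent experiments, mean ± SD.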

MCF7 [2] = assay: Cytotoxicity against human MCF7 cells assessed as reduction in cell viability at 20 uM after 72 hrs by MTS assay relative to control; format: functional
In short: (§2)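 Cells grown in DMEM with 10% FBS at 37 °C, 5% CO2, exposed to 20 μM for 72 h. Proliferation read by MTS and inhibition expressed relative to vehicle. ≥50% inhibition counted as active. Triplicate wells, three independent experiments.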

HCT-116 [3] = assay: Cytotoxicity against human HCT116 cells assessed as reduction in cell viability after 72 hrs by MTS assay; format: functional, cell-based; details: HCT-116, 72 h; in short: as §1
HCT-116 [4] = assay: Cytotoxicity against human HCT116 cells assessed as reduction in cell viability at 20 uM after 72 hrs by MTS assay relative to control; format: functional; in short: as §2
HT-29 = assay: Cytotoxicity against human HT-29 cells assessed as reduction in cell viability after 72 hrs by MTS assay; format: functional, cell-based; details: HT-29, 72 h
In short: (§3)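 MTS (CellTiter 96 AQueous One) proliferation read after 72 h of exposure across a concentration range. IC50 is the concentration giving 50% proliferation inhibition. Triplicate determinations in three independent experiments, mean ± SD.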

A549 = assay: Cytotoxicity against human A549 cells assessed as reduction in cell viability after 72 hrs by MTS assay; format: functional, cell-based; details: A549, 72 h; in short: as §3
MCF-10A = assay: Cytotoxicity against human MCF10A cells assessed as reduction in cell viability after 72 hrs by MTS assay; format: cell-based; in short: as §3
MDA-MB-231 = assay: Cytotoxicity against human MDA-MB-231 cells assessed as reduction in cell viability after 72 hrs by MTS assay; format: functional, cell-based; details: MDA-MB-231, 72 h; in short: as §3
HeLa = assay: Cytotoxicity against human HeLa cells assessed as reduction in cell viability after 72 hrs by MTS assay; format: functional, cell-based; in short: as §3

Row | Structure (SMILES) | IC50 (MCF7 [1]) [µM] | Activity (MCF7 [2]) | IC50 (HCT-116 [3]) [µM] | Activity (HCT-116 [4]) | IC50 (HT-29) [µM] | IC50 (A549) [µM] | IC50 (MCF-10A) [µM] | IC50 (MDA-MB-231) [µM] | IC50 (HeLa) [µM]
1 | COc1cc(C(=O)/C=C/c2nc3ccccc3c(=O)[nH]2)cc(OC)c1OC | 13.9 | >=50% | 12.8 | >=50% | – | – | – | – | –
2 | COc1ccc(/C=C/C(=O)c2nc3ccccc3c(=O)[nH]2)cc1OC | > 20 | < 50% | > 20 | < 50% | – | – | – | – | –
3 | O=C(/C=C/c1nc2ccccc2c(=O)[nH]1)c1ccc(F)cc1 | > 20 | < 50% | > 20 | < 50% | – | – | – | – | –
4 | Cc1ccc(C(=O)/C=C/c2nc3ccccc3c(=O)[nH]2)cc1 | 9.44 | >=50% | 5.75 | >=50% | – | – | – | – | –
5 | COc1cc(/C=C/C(=O)c2nc3ccccc3c(=O)[nH]2)cc(OC)c1OC | > 20 | < 50% | > 20 | >=50% | – | – | – | – | –
6 | COc1ccccc1/C=C/C(=O)c1nc2ccccc2c(=O)[nH]1 | > 20 | >=50% | > 20 | < 50% | – | – | – | – | –
7 | COc1ccc(/C=C/C(=O)c2nc3ccccc3c(=O)[nH]2)c(OC)c1 | > 20 | < 50% | > 20 | < 50% | – | – | – | – | –
8 | O=C(/C=C/c1cccnc1)c1nc2ccccc2c(=O)[nH]1 | > 20 | >=50% | > 20 | >=50% | – | – | – | – | –
9 | COc1cccc(C(=O)/C=C/c2nc3ccccc3c(=O)[nH]2)c1 | 12.9 | >=50% | 12 | >=50% | – | – | – | – | –
10 | Cc1ccccc1C(=O)/C=C/c1nc2ccccc2c(=O)[nH]1 | 4.2 | >=50% | 4.14 | >=50% | 6.45 | 13.3 | 6.19 | 10.5 | 10.4
11 | O=C(/C=C/c1nc2ccccc2c(=O)[nH]1)c1ccccc1 | 4.09 | >=50% | 5.47 | >=50% | – | – | – | – | –
12 | O=C(/C=C/c1ccncc1)c1nc2ccccc2c(=O)[nH]1 | > 20 | < 50% | > 20 | >=50% | – | – | – | – | –
13 | COc1cc(C(=O)/C=C/c2nc3ccccc3c(=O)[nH]2)ccc1O | 6.05 | >=50% | 4.58 | >=50% | – | – | – | – | –
14 | O=C(/C=C/c1nc2ccccc2c(=O)[nH]1)c1ccc(C(F)(F)F)cc1 | > 20 | < 50% | > 20 | < 50% | – | – | – | – | –
15 | O=C(/C=C/c1ccco1)c1nc2ccccc2c(=O)[nH]1 | > 20 | >=50% | > 20 | >=50% | – | – | – | – | –
16 | O=C(/C=C/c1nc2ccccc2c(=O)[nH]1)c1ccc(Cl)cc1 | 6.09 | >=50% | 6.1 | >=50% | – | – | – | – | –
17 | O=C(/C=C/c1ccccc1)c1nc2ccccc2c(=O)[nH]1 | > 20 | >=50% | > 20 | < 50% | – | – | – | – | –
18 | O=C(/C=C/c1ccc(Cl)cc1)c1nc2ccccc2c(=O)[nH]1 | > 20 | >=50% | 15.6 | >=50% | – | – | – | – | –

Row | Structure (SMILES) | IC50 (MCF7 [1]) [µM] | Activity (MCF7 [2]) | IC50 (HCT-116 [3]) [µM] | Activity (HCT-116 [4]) | IC50 (HT-29) [µM] | IC50 (A549) [µM] | IC50 (MCF-10A) [µM] | IC50 (MDA-MB-231) [µM] | IC50 (HeLa) [µM]
19 | COc1ccccc1C(=O)/C=C/c1nc2ccccc2c(=O)[nH]1 | 4.3 | >=50% | 3.91 | >=50% | 6.71 | 13.7 | 5.26 | 15.7 | 13.4
20 | O=C(/C=C/c1nc2ccccc2c(=O)[nH]1)c1ccc(Cl)c(Cl)c1 | 8.21 | >=50% | 17 | >=50% | – | – | – | – | –
21 | Nc1ccc(C(=O)/C=C/c2nc3ccccc3c(=O)[nH]2)cc1 | > 20 | < 50% | > 20 | < 50% | – | – | – | – | –
22 | COc1cc(/C=C/C(=O)c2nc3ccccc3c(=O)[nH]2)cc(OC)c1 | 16.8 | >=50% | 15.8 | >=50% | – | – | – | – | –
23 | O=C(/C=C/c1nc2ccccc2c(=O)[nH]1)c1ccc(Br)cc1 | 3.75 | >=50% | 4.74 | >=50% | > 20 | 19.5 | 11.3 | 18.3 | 16.1
24 | COc1ccc(C(=O)/C=C/c2nc3ccccc3c(=O)[nH]2)cc1 | 10.2 | >=50% | 10 | >=50% | – | – | – | – | –
25 | N#Cc1ccc(/C=C/C(=O)c2nc3ccccc3c(=O)[nH]2)cc1 | > 20 | >=50% | 19.8 | >=50% | – | – | – | – | –
26 | COc1cc(OC)c(C(=O)/C=C/c2nc3ccccc3c(=O)[nH]2)c(OC)c1 | 5.02 | >=50% | 5.57 | >=50% | – | – | – | – | –
27 | O=C(/C=C/c1ccc([N+](=O)[O-])cc1)c1nc2ccccc2c(=O)[nH]1 | > 20 | >=50% | 13.2 | >=50% | – | – | – | – | –
28 | O=C(/C=C/c1ccccn1)c1nc2ccccc2c(=O)[nH]1 | > 20 | >=50% | > 20 | >=50% | – | – | – | – | –
29 | O=C(/C=C/c1nc2ccccc2c(=O)[nH]1)c1ccc(O)cc1 | 4.92 | >=50% | 4.11 | >=50% | 10.7 | 15.1 | 6.12 | 16.5 | 9.44
30 | O=C(/C=C/c1cccs1)c1nc2ccccc2c(=O)[nH]1 | > 20 | >=50% | > 20 | >=50% | – | – | – | – | –
31 | O=C(/C=C/c1ccc(Br)cc1)c1nc2ccccc2c(=O)[nH]1 | > 20 | >=50% | > 20 | >=50% | – | – | – | – | –
32 | COc1cccc(/C=C/C(=O)c2nc3ccccc3c(=O)[nH]2)c1 | 15.5 | >=50% | 14.7 | >=50% | – | – | – | – | –
33 | Cc1ccc(/C=C/C(=O)c2nc3ccccc3c(=O)[nH]2)cc1 | > 20 | < 50% | > 20 | >=50% | – | – | – | – | –
34 | COc1ccc(/C=C/C(=O)c2nc3ccccc3c(=O)[nH]2)cc1 | > 20 | < 50% | > 20 | < 50% | – | – | – | – | –
35 | O=c1[nH]cc(F)c(=O)[nH]1 [FLUOROURACIL] | – | – | – | – | 9.99 | 15 | > 20 | > 20 | > 20
36 | O=C(/C=C/c1ccc(F)cc1)c1nc2ccccc2c(=O)[nH]1 | > 20 | >=50% | 15.2 | >=50% | – | – | – | – | –
